Data as given in ChEMBL document CHEMBL3228024, “Prodrug analogues of the antitumor alkaloid camptothecin” (1979).
pEC50: −log10 of the molar value. Calls of active or inactive are those of the source. The rule behind the calls is not given here.

Legend:
P388 [1] = assay: Antitumor activity against mouse P388 cells allografted in mouse assessed as increase in mouse survival time at 14.3 mg/kg, iv for 4 to 9 days relative to control; assay type: functional
In short: (§1)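 Run under NCI protocols 3LE21 (L1210) and 3PS31 (P388) in mice, six mice per test group. Drug was injected daily for 9 days, with 20–30 uninjected control animals. Mean or median survival time of the treated group was divided by that of controls and multiplied by 100, then reported as percentage increase in life span.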

P388 [2] = assay: Antitumor activity against mouse P388 cells allografted in mouse assessed as increase in mouse survival time at 0.5 mg/kg, iv for 4 to 9 days relative to control; assay type: functional; in short: as §1
P388 [3] = assay: Antitumor activity against mouse P388 cells allografted in mouse assessed as increase in mouse survival time at 1.6 mg/kg, iv for 4 to 9 days relative to control; assay type: functional; in short: as §1
[4] = system: Lewis lung carcinoma cell line; assay: Antitumor activity against mouse LLC cells allografted in mouse assessed as increase in mouse survival time at 44.4 mg/kg, iv for 4 to 9 days relative to control; assay type: functional
In short: (§2)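 Run under NCI protocols 3B131 (B-16 melanocytic melanoma) and 3LL32 (Lewis lung carcinoma) in mice, ten mice per test group. Drug was injected every 4 days, with 20–30 uninjected control animals. Mean or median survival of treated mice over that of controls ×100 was reported as percentage increase in life span.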

L1210 [5] = assay: Cytotoxicity against mouse L1210 cells relative to camptothecin; assay type: functional
P388 [6] = assay: Cytotoxicity against mouse P388 cells relative to camptothecin; assay type: functional
[7] = Cytotoxicity against human 9KB cells relative to camptothecin; assay type: functional
[8] = system: Lewis lung carcinoma cell line; assay: Antitumor activity against mouse LLC cells allografted in mouse assessed as increase in mouse survival time at 4 mg/kg, iv for 4 to 9 days relative to control; assay type: functional; in short: as §2
P388 [9] = assay: Antitumor activity against mouse P388 cells allografted in mouse assessed as increase in mouse survival time at 4.8 mg/kg, iv for 4 to 9 days relative to control; assay type: functional; in short: as §1
[10] = system: Lewis lung carcinoma cell line; assay: Antitumor activity against mouse LLC cells allografted in mouse assessed as increase in mouse survival time at 14.6 mg/kg, iv for 4 to 9 days relative to control; assay type: functional; in short: as §2
B16 [11] = assay: Antitumor activity against mouse B16 cells allografted in mouse assessed as increase in mouse survival time at 14.6 mg/kg, iv for 4 to 9 days relative to control; assay type: functional; in short: as §2
L1210 [12] = assay: Antitumor activity against mouse L1210 cells allografted in mouse assessed as increase in mouse survival time at 0.5 mg/kg, iv for 4 to 9 days relative to control; assay type: functional; in short: as §1
[13] = Cytotoxicity against human 9KB cells; assay type: functional
HeLa = assay: Antitumor activity against human HeLa cells assessed as inhibition of radioactive thymidine incorporation into acid-insoluble material by DNA sedimentation assay; assay type: functional, cell-based
P388 [14] = assay: Cytotoxicity against mouse P388 cells; assay type: functional; details: for pEC50: Mus musculus, P388, read-out: ED50 (the source's name)
L1210 [15] = assay: Antitumor activity against mouse L1210 cells allografted in mouse assessed as increase in mouse survival time at 1.6 mg/kg, iv for 4 to 9 days relative to control; assay type: functional; in short: as §1
B16 [16] = assay: Antitumor activity against mouse B16 cells allografted in mouse assessed as increase in mouse survival time at 4 mg/kg, iv for 4 to 9 days relative to control; assay type: functional; in short: as §2
L1210 [17] = assay: Antitumor activity against mouse L1210 cells allografted in mouse assessed as increase in mouse survival time at 4.8 mg/kg, iv for 4 to 9 days relative to control; assay type: functional; in short: as §1
B16 [18] = assay: Antitumor activity against mouse B16 cells allografted in mouse assessed as increase in mouse survival time at 46 mg/kg, iv for 4 to 9 days relative to control; assay type: functional; in short: as §2
L1210 [19] = assay: Cytotoxicity against mouse L1210 cells; assay type: functional
L1210 [20] = assay: Antitumor activity against mouse L1210 cells allografted in mouse assessed as increase in mouse survival time at 14.3 mg/kg, iv for 4 to 9 days relative to control; assay type: functional; in short: as §1
L1210 [21] = assay: Antitumor activity against mouse L1210 cells allografted in mouse assessed as increase in mouse survival time at 1.2 mg/kg, iv for 4 to 9 days relative to control; assay type: functional; in short: as §1
P388 [22] = assay: Antitumor activity against mouse P388 cells allografted in mouse assessed as increase in mouse survival time at 0.4 mg/kg, iv for 4 to 9 days relative to control; assay type: functional; in short: as §1
P388 [23] = assay: Antitumor activity against mouse P388 cells allografted in mouse assessed as increase in mouse survival time at 1.2 mg/kg, iv for 4 to 9 days relative to control; assay type: functional; in short: as §1
L1210 [24] = assay: Antitumor activity against mouse L1210 cells allografted in mouse assessed as increase in mouse survival time at 3.7 mg/kg, iv for 4 to 9 days relative to control; assay type: functional; in short: as §1
P388 [25] = assay: Antitumor activity against mouse P388 cells allografted in mouse assessed as increase in mouse survival time at 3.7 mg/kg, iv for 4 to 9 days relative to control; assay type: functional; in short: as §1
P388 [26] = assay: Antitumor activity against mouse P388 cells allografted in mouse assessed as increase in mouse survival time at 11.1 mg/kg, iv for 4 to 9 days relative to control; assay type: functional; in short: as §1
L1210 [27] = assay: Antitumor activity against mouse L1210 cells allografted in mouse assessed as increase in mouse survival time at 11.1 mg/kg, iv for 4 to 9 days relative to control; assay type: functional; in short: as §1
L1210 [28] = assay: Antitumor activity against mouse L1210 cells allografted in mouse assessed as increase in mouse survival time at 0.4 mg/kg, iv for 4 to 9 days relative to control; assay type: functional; in short: as §1
L1210 [29] = assay: Antitumor activity against mouse L1210 cells allografted in mouse assessed as increase in mouse survival time at 18.9 mg/kg, iv for 4 to 9 days relative to control; assay type: functional; in short: as §1
L1210 [30] = assay: Antitumor activity against mouse L1210 cells allografted in mouse assessed as increase in mouse survival time at 62.5 mg/kg, iv for 4 to 9 days relative to control; assay type: functional; in short: as §1
L1210 [31] = assay: Antitumor activity against mouse L1210 cells allografted in mouse assessed as increase in mouse survival time at 5.1 mg/kg, iv for 4 to 9 days relative to control; assay type: functional; in short: as §1
P388 [32] = assay: Antitumor activity against mouse P388 cells allografted in mouse assessed as increase in mouse survival time at 5.1 mg/kg, iv for 4 to 9 days relative to control; assay type: functional; in short: as §1
P388 [33] = assay: Antitumor activity against mouse P388 cells allografted in mouse assessed as increase in mouse survival time at 18.9 mg/kg, iv for 4 to 9 days relative to control; assay type: functional; in short: as §1
L1210 [34] = assay: Antitumor activity against mouse L1210 cells allografted in mouse assessed as increase in mouse survival time at 12.8 mg/kg, iv for 4 to 9 days relative to control; assay type: functional; in short: as §1
B16 [35] = assay: Antitumor activity against mouse B16 cells allografted in mouse assessed as increase in mouse survival time at 43.5 mg/kg, iv for 4 to 9 days relative to control; assay type: functional; in short: as §2
L1210 [36] = assay: Antitumor activity against mouse L1210 cells allografted in mouse assessed as increase in mouse survival time at 4.3 mg/kg, iv for 4 to 9 days relative to control; assay type: functional; in short: as §1
B16 [37] = assay: Antitumor activity against mouse B16 cells allografted in mouse assessed as increase in mouse survival time at 4.9 mg/kg, iv for 4 to 9 days relative to control; assay type: functional; in short: as §2
P388 [38] = assay: Antitumor activity against mouse P388 cells allografted in mouse assessed as increase in mouse survival time at 4.3 mg/kg, iv for 4 to 9 days relative to control; assay type: functional; in short: as §1
[39] = system: Lewis lung carcinoma cell line; assay: Antitumor activity against mouse LLC cells allografted in mouse assessed as increase in mouse survival time at 48 mg/kg, iv for 4 to 9 days relative to control; assay type: functional; in short: as §2
B16 [40] = assay: Antitumor activity against mouse B16 cells allografted in mouse assessed as increase in mouse survival time at 14.8 mg/kg, iv for 4 to 9 days relative to control; assay type: functional; in short: as §2
[41] = system: Lewis lung carcinoma cell line; assay: Antitumor activity against mouse LLC cells allografted in mouse assessed as increase in mouse survival time at 15.7 mg/kg, iv for 4 to 9 days relative to control; assay type: functional; in short: as §2
P388 [42] = assay: Antitumor activity against mouse P388 cells allografted in mouse assessed as increase in mouse survival time at 12.8 mg/kg, iv for 4 to 9 days relative to control; assay type: functional; in short: as §1
L1210 [43] = assay: Antitumor activity against mouse L1210 cells allografted in mouse assessed as increase in mouse survival time at 1.4 mg/kg, iv for 4 to 9 days relative to control; assay type: functional; in short: as §1
P388 [44] = assay: Antitumor activity against mouse P388 cells allografted in mouse assessed as increase in mouse survival time at 1.4 mg/kg, iv for 4 to 9 days relative to control; assay type: functional; in short: as §1

CCCCCC(=O)OCc1c([C@@](O)(CC)C(=O)NC(C)C)cc2n(c1=O)Cc1cc3ccccc3nc1-2
T/C (P388 [1]): 155% | T/C (P388 [2]): 107% | T/C (P388 [3]): 107% | T/C [4]: 134% | Activity (L1210 [5]): 2% | Activity (P388 [6]): 0.01% | Activity [7]: 29% | T/C [8]: 163% | T/C (P388 [9]): 139% | T/C [10]: 147% | T/C (B16 [11]): 109% | T/C (L1210 [12]): 105% | ED50 [13]: 8.1 ×10⁻⁵ umol/ml | inhibition (HeLa): Active | pEC50 (P388 [14]): 5.92 | T/C (L1210 [15]): 105% | T/C (B16 [16]): 110% | T/C (L1210 [17]): 116% | T/C (B16 [18]): 109% | ED50 (L1210 [19]): 5.5 ×10⁻⁴ umol/ml | T/C (L1210 [20]): 133%

CC[C@@](O)(C(=O)[O-])c1cc2n(c(=O)c1CO)Cc1cc3ccccc3nc1-2.[Na+]
T/C (L1210 [21]): 147% | T/C (P388 [22]): 139% | inhibition (HeLa): Active | T/C (P388 [23]): 168% | T/C (L1210 [24]): 114% | T/C (P388 [25]): 85% | T/C (P388 [26]): 67% | T/C (L1210 [27]): 74% | T/C (L1210 [28]): 116%

CC[C@@](O)(C(=O)NC(C)C)c1cc2n(c(=O)c1CN1CCCC1)Cc1cc3ccccc3nc1-2
Activity (L1210 [5]): 23% | Activity (P388 [6]): 0.13% | Activity [7]: 7.8% | T/C (L1210 [29]): 101% | T/C (L1210 [30]): 113% | ED50 [13]: 2.2 ×10⁻⁵ umol/ml | T/C (L1210 [31]): 109% | ED50 (P388 [14]): 1.1 ×10⁻⁴ umol/ml | T/C (P388 [32]): 111% | T/C (P388 [33]): 126% | ED50 (L1210 [19]): 6.5 ×10⁻⁵ umol/ml

CC[C@@](O)(C(=O)NC(C)C)c1cc2n(c(=O)c1COC(C)=O)Cc1cc3ccccc3nc1-2
T/C (L1210 [34]): 105% | T/C (P388 [2]): 126% | T/C (B16 [35]): 114% | T/C (L1210 [36]): 147% | Activity (P388 [6]): 0.08% | T/C (B16 [37]): 100% | Activity [7]: 2.8% | T/C [8]: 147% | T/C (P388 [38]): 173% | T/C [39]: 156% | T/C (L1210 [12]): 110% | ED50 [13]: 7.8 ×10⁻⁴ umol/ml | pEC50 (P388 [14]): 5.13 | T/C (B16 [40]): 105% | T/C [41]: 166% | T/C (P388 [42]): 97% | T/C (L1210 [43]): 116% | T/C (P388 [44]): 126%
